Bioassay records (PubChem BioAssay)
MEKK2wt PB1 HTS: modulators of MEK5 binding to wildtype MEKK2, primary screen, biochemical, multiplex bead flow cytometry, Alexa488-MEK5 | Mitogen-activated protein kinase kinase kinase 2 (Homo sapiens), Q9Y2U5 | Alexa488-MEK5 binding to MEKK2 WT; actives lie on both sides | binding response (% of control), % at 10 µM | hit rate 1.1% among 290,000; in the data active = binding response below about 67% or above about 130%
Arr AP2 block: inhibitors of beta-arrestin/AP2 binding, primary screen, biochemical, GPCR trafficking, flow cytometry. beta-arrestin 1 C-terminal peptide binding to AP2 beta2-adaptin appendage (human). FITC-arrestin peptide / GST-AP2 beads; AP2 beta2 appendage carries R879A mutation. inhibition, % at 10 µM. hit rate 0.31% among 340,000. AID 504490, 2011;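 active = inhibition above a set limit, near 3 SD of compounds lacking own fluorescence, cut at about 54% in these data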;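 note: plate controls were DMSO wells for no effect and 5 µM unlabelled arrestin peptide for full effect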
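Material – GST-tagged AP2 beta2-adaptin appendage (R879A) on 4 µm glutathione beads · Probe or stimulus – fluorescein-tagged arrestin peptide at 50 nM final · Timing – 12 min plus 1 h, RT · Detection – bead flow cytometry, FITC channel · Read-out basis – inhibition as reduced fluorescein signal on beads, percent · Medium – PBS plus Tween 20 (0.05%) and BSA (0.1%)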
MEKK3 PB1 HTS: modulators of MEKK3-MEK5 PB1 binding, primary screen, biochemical, wildtype MEKK3, multiplex bead flow cytometry, Alexa488-MEK5. Mitogen-activated protein kinase kinase kinase 3 (Homo sapiens), Q99759. bead-based flow cytometry, Alexa488-MEK5 binding to MEKK3; actives lie on both sides; 0 = blocked by unlabeled MEK5, 100 = vehicle. binding response (% of control), % at 10 µM. hit rate 1.4% among 290,000;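 active = binding response more than 3 SD above or below the average of its plate-row segment, actives on both sides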;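 note: Alexa488 bead fluorescence after subtracting the streptavidin-only scavenger bead signal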
Target sequence (Q99759 whole entry, looked up): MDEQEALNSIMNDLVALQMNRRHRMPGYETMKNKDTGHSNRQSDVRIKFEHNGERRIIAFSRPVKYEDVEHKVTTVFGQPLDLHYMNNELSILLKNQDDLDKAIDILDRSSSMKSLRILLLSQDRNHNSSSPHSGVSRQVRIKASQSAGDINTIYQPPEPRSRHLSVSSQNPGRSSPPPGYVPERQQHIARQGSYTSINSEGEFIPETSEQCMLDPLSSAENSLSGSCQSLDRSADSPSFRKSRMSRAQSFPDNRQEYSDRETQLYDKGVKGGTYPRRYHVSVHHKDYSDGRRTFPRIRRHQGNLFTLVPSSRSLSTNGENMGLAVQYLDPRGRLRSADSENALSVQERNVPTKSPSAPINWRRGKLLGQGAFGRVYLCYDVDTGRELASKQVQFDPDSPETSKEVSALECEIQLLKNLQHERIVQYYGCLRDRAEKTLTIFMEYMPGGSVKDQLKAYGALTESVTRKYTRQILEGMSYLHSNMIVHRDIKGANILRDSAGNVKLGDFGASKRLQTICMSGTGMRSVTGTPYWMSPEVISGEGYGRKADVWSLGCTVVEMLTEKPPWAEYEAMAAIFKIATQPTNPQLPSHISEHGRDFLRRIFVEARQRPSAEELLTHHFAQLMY
MEKK2 mut-MEK5: MEK5 binding signal on mutant MEKK2 PB1, primary screen, biochemical, multiplex bead flow cytometry, Alexa488-MEK5. percent response, % at 10 µM. hit rate 0.35% among 290,000. AID 1530, 2009. Alexa488-MEK5 binding to MEKK2 mutant; in the data active = percent response above about 24%, passing the limit was not always enough
MEKK2wt confirm: modulators of MEK5 binding to wildtype MEKK2, confirmation, biochemical, single concentration, multiplex bead flow cytometry | shares compounds with MEKK3 PB1 HTS | Alexa488-MEK5 binding to MEKK2 WT; actives lie on both sides | binding response (% of control), % at 10 µM | hit rate 2.4% among 5,900 | AID 1892, 2009; in the data active = binding response below about 16% or above about 210%; inactive = in between
MEKK2mut-MEK5: mutant MEKK2 PB1-MEK5 binding signal retest – biochemical, single concentration, multiplex bead flow cytometry, confirmation; Alexa488-MEK5 binding to MEKK2 mutant; percent response, % at 10 µM; hit rate 2% among 5,900; AID 1893, 2009; shares compounds with MEKK3 PB1 HTS; in the data active = percent response mostly above about 71%, no sharp cut-off; inactive = mostly below about 38%;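 note: higher means compound restores mutant binding toward wildtype level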
MEKK3 confirm: MEKK3 wild-type PB1 binding to MEK5, inhibitors, confirmation, biochemical, bead multiplex flow cytometry, single concentration, wildtype; shares compounds with MEKK3 PB1 HTS; Alexa488-MEK5 binding to MEKK3; stronger effect = lower value; binding response (% of control), % at 10 µM; hit rate 1.8% among 5,900;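 active = binding response below 72% of control, or above a set upper limit, though filed actives all read lower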;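 note: 100% = DMSO only wells and 0% = binding blocked by excess unlabeled MEK5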
* = called active by the depositor; [ ] = dose if it differs, or a comment. Only some compounds are listed: those with a hit (about 2.3% of all), similar ones and a draw of the others.

`COc1cccc(OCC(O)CN2CCC(CN3C(=O)c4cccc5cccc(c45)C3=O)CC2)c1` (stereo not given) gave MEKK2wt PB1 HTS 156.0*, Arr AP2 block 23.2, MEKK3 PB1 HTS 115.0, MEKK2 mut-MEK5 -3.0, MEKK2wt confirm 115.0, MEKK2mut-MEK5 11.0 and MEKK3 confirm 100.0.
O=C1CC(c2ccc(Cl)cc2)SC(N(c2ccccc2)c2ccccc2)=N1 (stereo not given) was read as MEKK2wt PB1 HTS 87.0, Arr AP2 block 8.5, MEKK3 PB1 HTS 97.0 and MEKK2 mut-MEK5 -3.0.
For OCC1OC(c2ccccc2)OC2COC(c3ccccc3)OC12 (stereo not given) the results were Arr AP2 block -2.8.
For O=C(CCCOc1ccccc1)Nc1ccc(Cl)cn1 the results were MEKK2wt PB1 HTS 105.0, Arr AP2 block -2.3, MEKK3 PB1 HTS 107.0 and MEKK2 mut-MEK5 1.0.
`Cc1ccc(CNC(=O)Cn2c(=O)c3sccc3n(Cc3ccc([N+](=O)[O-])cc3)c2=O)cc1` gave MEKK2wt PB1 HTS 107.0, Arr AP2 block 7.1, MEKK3 PB1 HTS 163.0*, MEKK2 mut-MEK5 0.0, MEKK2wt confirm 104.0, MEKK2mut-MEK5 1.0 and MEKK3 confirm 100.0.
O=C(CCc1ccc(S(=O)(=O)N2CCOCC2)cc1)OCC(=O)c1ccccc1F was read as Arr AP2 block -7.7.
Screening O=C(NCc1nc(-c2ccccc2)no1)c1cccs1 returned MEKK2wt PB1 HTS -4.0*[inhibitor], Arr AP2 block 9.0, MEKK3 PB1 HTS 0.0*[inhibitor], MEKK2 mut-MEK5 -39.0, MEKK2wt confirm 95.0, MEKK2mut-MEK5 0.0 and MEKK3 confirm 99.0.
For COc1ccccc1CNCC(O)(c1ccc(Cl)cc1)c1ccc(Cl)cc1 the results were MEKK2wt PB1 HTS 163.0*, Arr AP2 block 4.3, MEKK3 PB1 HTS 104.0, MEKK2 mut-MEK5 21.0, MEKK2wt confirm 146.0, MEKK2mut-MEK5 25.0 and MEKK3 confirm 102.0.
`CCc1ccc2c(CN3CCN(S(=O)(=O)c4ccccc4F)CC3)cc(=O)oc2c1` gave Arr AP2 block 13.5.
For COC(=O)c1sc(NC(=O)COc2cccc(C)c2)nc1C the results were MEKK2wt PB1 HTS 114.0, Arr AP2 block 0.4, MEKK3 PB1 HTS 141.0*, MEKK2 mut-MEK5 2.0, MEKK2wt confirm 66.0, MEKK2mut-MEK5 -26.0 and MEKK3 confirm 62.0*.
Screening Cc1ccc(S(=O)(=O)n2nc(-c3ccco3)nc2N)cc1 returned MEKK2wt PB1 HTS 83.0, Arr AP2 block 27.7, MEKK3 PB1 HTS 81.0 and MEKK2 mut-MEK5 -14.0.
For C=C1CCN([C@H](C(=O)NCc2ccc(Cl)cc2)C(C)C)S(=O)(=O)c2ccccc21 the results were MEKK2wt PB1 HTS 96.0, Arr AP2 block -1.8, MEKK3 PB1 HTS 80.0*[inhibitor], MEKK2 mut-MEK5 -3.0, MEKK2wt confirm 95.0, MEKK2mut-MEK5 -5.0 and MEKK3 confirm 97.0.
For COC(=O)C1C(c2ccc(OC)cc2)C(C(=O)OC)S(=O)(=O)C(CCN2CCCCC2)S1(=O)=O (stereo not given) the results were MEKK2wt PB1 HTS 87.0, Arr AP2 block -1.1, MEKK3 PB1 HTS 96.0 and MEKK2 mut-MEK5 -21.0.
For CCc1ccc(OCC(O)CN2CCC(CN3C(=O)c4cccc5cccc(c45)C3=O)CC2)cc1 (stereo not given) the results were MEKK2wt PB1 HTS 148.0*, Arr AP2 block 3.2, MEKK3 PB1 HTS 118.0, MEKK2 mut-MEK5 1.0, MEKK2wt confirm 199.0, MEKK2mut-MEK5 43.0 and MEKK3 confirm 108.0.
Screening CCOc1cc2[nH]c(=S)n(Cc3ccc(C(=O)NCCN(CC)CC)cc3)c(=O)c2cc1OCC returned MEKK2wt PB1 HTS 126.0, Arr AP2 block -16.2, MEKK3 PB1 HTS 107.0, MEKK2 mut-MEK5 29.0*, MEKK2wt confirm 113.0, MEKK2mut-MEK5 4.0 and MEKK3 confirm 103.0.
`Cc1onc(-c2ccccc2)c1-c1ccnc(N)n1` gave MEKK2wt PB1 HTS 105.0, Arr AP2 block -8.6, MEKK3 PB1 HTS 95.0 and MEKK2 mut-MEK5 -11.0.
`N=c1c2c(ncn1Cc1ccco1)Oc1c(ccc3ccccc13)C2c1ccccc1` (stereo not given) gave MEKK2wt PB1 HTS 133.0, Arr AP2 block 0.0, MEKK3 PB1 HTS 104.0 and MEKK2 mut-MEK5 3.0.
Screening COc1ccc(N2CCN(CCCNC(=O)CN3CCN(Cc4ccccc4C)C3=O)CC2)cc1 returned MEKK2wt PB1 HTS 143.0*, Arr AP2 block 5.9, MEKK3 PB1 HTS 105.0, MEKK2 mut-MEK5 14.0, MEKK2wt confirm 171.0, MEKK2mut-MEK5 42.0 and MEKK3 confirm 103.0.
CN(C)CCCN1c2ccccc2Sc2ccc(Cl)cc21 was read as MEKK2wt PB1 HTS 153.0*, Arr AP2 block 6.5, MEKK3 PB1 HTS 102.0, MEKK2 mut-MEK5 13.0, MEKK2wt confirm 149.0, MEKK2mut-MEK5 27.0 and MEKK3 confirm 107.0.
`COc1cc2[nH]c3c(N4CCN(c5ccc(Cl)cc5)CC4)ncnc3c2cc1OC` gave MEKK2wt PB1 HTS 157.0*, Arr AP2 block 7.0, MEKK3 PB1 HTS 111.0, MEKK2 mut-MEK5 24.0*, MEKK2wt confirm 189.0, MEKK2mut-MEK5 49.0 and MEKK3 confirm 110.0.
For N#C/C(=C\c1ccc(O)c(O)c1)C(=O)Nc1cccc2ncccc12 the results were MEKK2wt PB1 HTS 89.0, Arr AP2 block 8.2, MEKK3 PB1 HTS 94.0 and MEKK2 mut-MEK5 -2.0.
Screening O=C(O)C1C2CCC(O2)C1C(=O)Nc1ccc(F)c(Cl)c1 (stereo not given) returned MEKK2wt PB1 HTS 104.0, Arr AP2 block 6.0, MEKK3 PB1 HTS 103.0 and MEKK2 mut-MEK5 3.0.
`C#CCOCCOCCOCCNc1nc(N2CCN(C(=O)C([C@@H](C)CC)n3cc(C(N)COC(=O)C(F)(F)F)nn3)CC2)nc(N2CCN(C(=O)[C@H](Cc3cc4ccccc4[nH]3)n3cc(C(N)CO)nn3)CC2)n1` (stereo not given in full) gave MEKK2wt PB1 HTS 143.0*, MEKK3 PB1 HTS 101.0, MEKK2 mut-MEK5 11.0, MEKK2wt confirm 189.0, MEKK2mut-MEK5 58.0 and MEKK3 confirm 108.0.
CC(=O)NCc1ccc(S(=O)(=O)N/N=C/c2ccc(Br)cc2)cc1 was read as MEKK2wt PB1 HTS 111.0, Arr AP2 block -2.5, MEKK3 PB1 HTS 139.0*, MEKK2 mut-MEK5 0.0, MEKK2wt confirm 98.0, MEKK2mut-MEK5 -3.0 and MEKK3 confirm 101.0.
CN(CCO)C(=O)c1c(NC(=O)c2ccccc2)sc2c1CCCC2 was read as MEKK2wt PB1 HTS 101.0, Arr AP2 block -27.1, MEKK3 PB1 HTS 105.0 and MEKK2 mut-MEK5 0.0.
